This is an account of results in ChEMBL document CHEMBL1128288, “7-Azetidinylquinolones as antibacterial agents. 3. Synthesis, properties and structure-activity relationships of the stereoisomers containing a 7-(3-amino-2-methyl-1-azetidinyl) moiety” (J Med Chem, 1995).

Data set [1] deals with Staphylococcus aureus. The experiment in a line: In vitro antibacterial activity measured as minimum inhibitory concentration was evaluated on Staphylococcus aureus ATCC 25178 (Sa). Format: functional. In a few lines:
(§1)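 Serial 2-fold agar dilution in Mueller Hinton medium, run side by side with reference quinolones. Inoculum 10^5 cfu/mL; compound range 0.007–16 µg/mL.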

Another data set deals with Enterobacter cloacae. The experiment in a line: In vitro antibacterial activity measured as minimum inhibitory concentration, was evaluated on Enterobacter cloacae ATCC 23355 (Ecl). Format: functional.
Another data set concerns Bacillus subtilis. The experiment in a line: In vitro antibacterial activity measured as minimum inhibitory concentration was evaluated on Bacillus subtilis ATCC 6633(Bs). Format: functional. The essentials: as §1
The test system of data set [2] is Pseudomonas aeruginosa. The experiment in a line: In vitro antibacterial activity measured as minimum inhibitory concentration was evaluated on Pseudomonas aeruginosa ATCC 10145 (Pa). The format is functional. In a few lines:
as §1

Data set [3] in a line: Solubility in water was determined at 25 degrees Centigrade. Format: physicochemical. In a few lines: (§2)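 Excess solid was shaken 24 h at 25 °C in water or in 0.05 M phosphate buffer pH 7.4, then filtered (0.22 µm) with the first portion discarded. The filtrate was diluted with 0.1 N HCl or NaOH and measured spectrophotometrically at the compound's absorbance maximum.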
A further data set has as its system Enterococcus faecalis. The experiment in a line: In vitro antibacterial activity measured as minimum inhibitory concentration was evaluated on Streptococcus faecalis ATCC 10541 (Sf). Format: functional. In a few lines: as §1
A further data set relates to Bacillus cereus. The experiment in a line: In vitro antibacterial activity measured as minimum inhibitory concentration was evaluated on Bacillus cereus ATCC 11778 (Bc). Format: functional. The essentials:
as §1

The next data set relates to Klebsiella pneumoniae. The experiment in a line: In vitro antibacterial activity measured as minimum inhibitory concentration was evaluated on klebsiella pneumoniae ATCC 10031 (Kp). The format is functional. The essentials: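 Serial 2-fold agar dilution in Mueller Hinton medium, run side by side with reference quinolones.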
In data set [4] the test system is Staphylococcus epidermidis. The experiment in a line: In vitro antibacterial activity measured as minimum inhibitory concentration was evaluated on Staphylococcus epidermidis ATCC 155-1 (Se). Format: functional. In a few lines: as §1
The test system of another data set is Proteus vulgaris. The experiment in a line: In vitro antibacterial activity measured as minimum inhibitory concentration was evaluated on proteus vulgaris ATCC 8427 (Pv). Format: functional. In a few lines: as §1
Data set [5] deals with Escherichia coli. The experiment in a line: In vitro antibacterial activity measured as minimum inhibitory concentration, was evaluated on Escherichia coli ATCC 23559(Ec). The format is functional. In a few lines: as §1
The next data set concerns Morganella morganii. The experiment in a line: In vitro antibacterial activity measured as minimum inhibitory concentration was evaluated on morganella morganii ATCC 8019 (Mm). Format: functional. In a few lines: as §1
The nature of data set [6]: Solubility at pH 7.4 buffer. Format: physicochemical. The essentials: as §2
Data set [7] has as its system Pseudomonas aeruginosa. The experiment in a line: In vivo efficacy as ED50 against Pseudomonas aeruginosa HS-116 by oral administration in mice. The format is functional. In a few lines: (§3)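 Mice, 4 groups of 10, infected intraperitoneally with slightly more than the LD100 of the organism. A single oral dose was given immediately after infection, with four doses (one per group) chosen from in vitro activity. Survival was scored after one week. ED50 (total dose, mg/kg, protecting 50%) was interpolated among group survival rates.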

The conditions of data set [8]: mouse, in vivo, po, 50 mg/kg.
For data set [9], the system named is Escherichia coli. The experiment in a line: In vivo efficacy as ED50 against Escherichia coli HM-42 by oral administration in mice. Format: functional. In a few lines:
as §3

The subject of data set [10] is Staphylococcus aureus. The experiment in a line: In vivo efficacy as ED50 against Staphylococcus aureus HS-93 by oral administration in mice. Format: functional. The conditions noted are these: Staphylococcus aureus, po; read-out: ED50. The essentials: as §3
[11] abbreviates: Staphylococcus aureus, ATCC 25178, read-out: MIC.
Where [12] appears, read: Enterobacter cloacae, ATCC 23355, read-out: MIC.
Where [13] appears, read: Bacillus subtilis, ATCC 6633, read-out: MIC.
Where [14] appears, read: Pseudomonas aeruginosa, ATCC 10145, read-out: MIC.
Where [15] appears, read: Enterococcus faecalis, ATCC 10541, read-out: MIC.
[16] abbreviates: Bacillus cereus, ATCC 11778, read-out: MIC.
Where [17] appears, read: Klebsiella pneumoniae, ATCC 10031, read-out: MIC.
The mark [18] stands for this setting: Staphylococcus epidermidis, ATCC 155-1, read-out: MIC.
[19] abbreviates: Proteus vulgaris, ATCC 8427, read-out: MIC.
[20] abbreviates: Escherichia coli, ATCC 23559, read-out: MIC.
Where [21] appears, read: Morganella morganii, ATCC 8019, read-out: MIC.
Setting [22] is: Pseudomonas aeruginosa, po, read-out: ED50.
Setting [23] is: Escherichia coli, po, read-out: ED50.

≈ marks a conversion by molar mass, not a printed value.

The MIC is the least concentration at which growth counts as inhibited. What is called solubility is how much of the substance goes into solution per volume. As to `C[C@H](N)C(=O)N[C@@H]1CN(c2cc3c(cc2F)c(=O)c(C(=O)O)cn3-c2ccc(F)cc2F)[C@H]1C`, the MIC in the data set on Staphylococcus aureus [1] (setting [11]) is 1 µg/mL (≈ 2.11 µM); with Enterobacter cloacae (setting [12]), 2 µg/mL (≈ 4.22 µM); with Bacillus subtilis (setting [13]), 0.5 µg/mL (≈ 1.05 µM); in the data set on Pseudomonas aeruginosa [2] (setting [14]), 8 µg/mL (≈ 16.9 µM); with Enterococcus faecalis (setting [15]), 8 µg/mL (≈ 16.9 µM); with Bacillus cereus (setting [16]), 1 µg/mL (≈ 2.11 µM). The MIC with Klebsiella pneumoniae (setting [17]) came out at 2 µg/mL (≈ 4.22 µM); in [4] (setting [18]), 16 µg/mL (≈ 33.7 µM); in the data set with Proteus vulgaris (setting [19]) it was 16 µg/mL (≈ 33.7 µM); in the data set on Escherichia coli [5] (setting [20]), 1 µg/mL (≈ 2.11 µM); with Morganella morganii (setting [21]) it was 4 µg/mL (≈ 8.43 µM). The solubility in data set [3] and in [6] was greater than 500 µg/mL throughout.
Usually ED50 stands for the dose that gives a 50% effect, or the effect in half of the subjects. As a reminder, the AUC is the area under the concentration-time curve, a measure of exposure. Low readings indicate low exposure, high ones high exposure. On to `CC(C)C[C@H](N)C(=O)N[C@@H]1CN(c2nc3c(cc2F)c(=O)c(C(=O)O)cn3C2CC2)[C@H]1C`, for which the MIC in the data set on Staphylococcus aureus [1] (setting [11]) is 0.25 µg/mL (≈ 0.561 µM); with Enterobacter cloacae (setting [12]), 0.12 µg/mL (≈ 0.269 µM); with Bacillus subtilis (setting [13]) it was 0.12 µg/mL (≈ 0.269 µM); in the data set on Pseudomonas aeruginosa [2] (setting [14]) it was 8 µg/mL (≈ 18 µM); in the data set with Enterococcus faecalis (setting [15]) it was 2 µg/mL (≈ 4.49 µM); with Bacillus cereus (setting [16]) it was 0.12 µg/mL (≈ 0.269 µM). Moreover, the minimum inhibitory concentration (MIC) came out at 0.06 µg/mL (≈ 0.135 µM) in the data set on Klebsiella pneumoniae (setting [17]); 0.25 µg/mL (≈ 0.561 µM) in data set [4] (setting [18]); 0.25 µg/mL (≈ 0.561 µM) in the data set on Proteus vulgaris (setting [19]); 0.06 µg/mL (≈ 0.135 µM) in the data set with Escherichia coli [5] (setting [20]); 0.25 µg/mL (≈ 0.561 µM) in the data set on Morganella morganii (setting [21]). The ED50 was determined as 63 mg/kg in the data set with Pseudomonas aeruginosa [7] (setting [22]), 2 mg/kg in the data set on Escherichia coli [9] (setting [23]) and 9.4 mg/kg in the data set on Staphylococcus aureus [10]. For the same compound, the solubility in data set [3] and in [6] was greater than 500 µg/mL throughout. In addition, the AUC in data set [8] came to 24900 ng·h/mL.
Turning to `C[C@H]1[C@H](N)CN1c1nc2c(cc1F)c(=O)c(C(=O)O)cn2C1CC1` (single isomer, unassigned), the MIC with Staphylococcus aureus [1] (setting [11]) was determined as 0.06 µg/mL (≈ 0.181 µM); in the data set on Enterobacter cloacae (setting [12]) it was 0.015 µg/mL (≈ 0.0451 µM); with Bacillus subtilis (setting [13]), 0.015 µg/mL (≈ 0.0451 µM); in the data set with Pseudomonas aeruginosa [2] (setting [14]), 0.12 µg/mL (≈ 0.361 µM); with Enterococcus faecalis (setting [15]), 0.12 µg/mL (≈ 0.361 µM); in the data set with Bacillus cereus (setting [16]), 0.015 µg/mL (≈ 0.0451 µM). Further, the MIC with Klebsiella pneumoniae (setting [17]) was found to be 0.015 µg/mL (≈ 0.0451 µM); in data set [4] (setting [18]), 0.06 µg/mL (≈ 0.181 µM); with Escherichia coli [5] (setting [20]), 0.015 µg/mL (≈ 0.0451 µM); with Morganella morganii (setting [21]) it was 0.015 µg/mL (≈ 0.0451 µM). Further, the ED50 came to 34 mg/kg in the data set with Pseudomonas aeruginosa [7] (setting [22]), 1 mg/kg in the data set with Escherichia coli [9] (setting [23]) and 4.6 mg/kg in the data set with Staphylococcus aureus [10]. Further, the solubility in data set [3] turned out to be 23 µg/mL (≈ 69.2 µM); in data set [6], 16.5 µg/mL (≈ 49.6 µM). The compound also came in with an area under the curve (AUC) in data set [8] of 19200 ng·h/mL.
`CC1C(N)CN1c1c(F)cc2c(=O)c(C(=O)O)cn3c2c1OC[C@@H]3C` (single isomer, unassigned): the MIC in the data set on Staphylococcus aureus [1] (setting [11]) was 0.015 µg/mL (≈ 0.0432 µM); in the data set with Enterobacter cloacae (setting [12]), 0.015 µg/mL (≈ 0.0432 µM); in the data set on Bacillus subtilis (setting [13]), 0.015 µg/mL (≈ 0.0432 µM); in the data set with Pseudomonas aeruginosa [2] (setting [14]), 0.25 µg/mL (≈ 0.72 µM); with Enterococcus faecalis (setting [15]) it was 0.12 µg/mL (≈ 0.345 µM); in the data set on Bacillus cereus (setting [16]), 0.06 µg/mL (≈ 0.173 µM). The MIC in the data set on Klebsiella pneumoniae (setting [17]) amounted to 0.015 µg/mL (≈ 0.0432 µM); in [4] (setting [18]) it was 0.015 µg/mL (≈ 0.0432 µM); in the data set with Proteus vulgaris (setting [19]), 0.06 µg/mL (≈ 0.173 µM); in the data set with Escherichia coli [5] (setting [20]) it was 0.015 µg/mL (≈ 0.0432 µM); in the data set on Morganella morganii (setting [21]), 0.015 µg/mL (≈ 0.0432 µM). The ED50 in the data set on Pseudomonas aeruginosa [7] (setting [22]) was 26 mg/kg; with Escherichia coli [9] (setting [23]) it was 5.9 mg/kg; in the data set with Staphylococcus aureus [10] it was 6.9 mg/kg. The AUC in [8] came to 2300 ng·h/mL.
Turning to `C[C@H]1[C@H](N)CN1c1cc2c(cc1F)c(=O)c(C(=O)O)cn2-c1ccc(F)cc1F` (single isomer, unassigned) [CETEFLOXACIN], the ED50 in the data set with Pseudomonas aeruginosa [7] (setting [22]) came out at 64 mg/kg; in the data set on Escherichia coli [9] (setting [23]) it was 4 mg/kg; with Staphylococcus aureus [10], 7 mg/kg. The MIC in the data set on Bacillus subtilis (setting [13]) turned out to be 0.06 µg/mL (≈ 0.149 µM); in the data set on Pseudomonas aeruginosa [2] (setting [14]), 1 µg/mL (≈ 2.48 µM); in the data set on Klebsiella pneumoniae (setting [17]), 0.06 µg/mL (≈ 0.149 µM); in the data set with Escherichia coli [5] (setting [20]), 0.06 µg/mL (≈ 0.149 µM). For the same compound, the solubility in [3] was determined as 8 µg/mL (≈ 19.8 µM); in [6], 5.9 µg/mL (≈ 14.6 µM). In addition, in data set [8], the AUC stood at 28400 ng·h/mL.
As for `C[C@@H]1[C@@H](N)CN1c1c(F)cc2c(=O)c(C(=O)O)cn(C3CC3)c2c1F` (stereo in doubt; 22b), the MIC was 0.25 µg/mL (≈ 0.716 µM) against Staphylococcus aureus [1]; 0.25 µg/mL (≈ 0.716 µM) against Enterobacter cloacae; 0.12 µg/mL (≈ 0.344 µM) in the data set on Bacillus subtilis; 4 µg/mL (≈ 11.5 µM) against Pseudomonas aeruginosa [2]; 2 µg/mL (≈ 5.73 µM) in the data set on Enterococcus faecalis; 0.5 µg/mL (≈ 1.43 µM) against Bacillus cereus. The MIC worked out at 0.12 µg/mL (≈ 0.344 µM) with Klebsiella pneumoniae; 0.25 µg/mL (≈ 0.716 µM) in data set [4]; 0.5 µg/mL (≈ 1.43 µM) in the data set on Proteus vulgaris; 0.25 µg/mL (≈ 0.716 µM) with Escherichia coli [5]; 0.25 µg/mL (≈ 0.716 µM) in the data set on Morganella morganii. For the same compound, the ED50 in the data set with Pseudomonas aeruginosa [7] turned out to be 65 mg/kg; in the data set on Escherichia coli [9], 10.2 mg/kg; in the data set on Staphylococcus aureus [10], 12.2 mg/kg. For the same compound, the AUC in data set [8] amounted to 13600 ng·h/mL.
